Data on three compounds can be found in ChEMBL document CHEMBL4393654, “Discovery and Early Clinical Development of an Inhibitor of 5-Lipoxygenase Activating Protein (AZD5718) for Treatment of Coronary Artery Disease” (J Med Chem, 2019).

Converted amounts (≈) assume the structure as drawn.

Data set [1] can be described thus: Aqueous solubility of the compound in pH 7.4 phosphate buffer measured after 24 hrs by LC-MS/MS-based shake flask method. The class given is physicochemical.
For another data set, the target named is T1, Cytochrome P450 2C8 (Homo sapiens, UniProt P10632).
T1 sequence (P10632 whole entry): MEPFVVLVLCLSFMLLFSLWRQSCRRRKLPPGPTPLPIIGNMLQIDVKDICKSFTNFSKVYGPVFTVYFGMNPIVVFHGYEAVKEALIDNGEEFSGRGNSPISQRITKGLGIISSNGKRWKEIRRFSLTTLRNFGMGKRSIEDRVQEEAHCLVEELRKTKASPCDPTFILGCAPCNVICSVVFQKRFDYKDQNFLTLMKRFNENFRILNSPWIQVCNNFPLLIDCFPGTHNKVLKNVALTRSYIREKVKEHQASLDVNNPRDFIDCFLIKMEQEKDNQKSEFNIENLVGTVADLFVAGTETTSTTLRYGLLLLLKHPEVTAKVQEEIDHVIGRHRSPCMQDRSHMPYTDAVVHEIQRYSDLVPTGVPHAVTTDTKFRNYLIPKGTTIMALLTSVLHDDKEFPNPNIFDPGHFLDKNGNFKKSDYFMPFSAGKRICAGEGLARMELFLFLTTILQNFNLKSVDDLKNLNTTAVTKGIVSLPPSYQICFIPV
The data set is described as follows: Inhibition of recombinant human CYP2C8 expressed in Escherichia coli using luciferin-ME as substrate by fluorescence assay. The class given is ADME.

The target of data set [2] is T2, A-type voltage-gated potassium channel KCND3 (Homo sapiens, UniProt Q9UK17).
T2 sequence (Q9UK17 whole entry): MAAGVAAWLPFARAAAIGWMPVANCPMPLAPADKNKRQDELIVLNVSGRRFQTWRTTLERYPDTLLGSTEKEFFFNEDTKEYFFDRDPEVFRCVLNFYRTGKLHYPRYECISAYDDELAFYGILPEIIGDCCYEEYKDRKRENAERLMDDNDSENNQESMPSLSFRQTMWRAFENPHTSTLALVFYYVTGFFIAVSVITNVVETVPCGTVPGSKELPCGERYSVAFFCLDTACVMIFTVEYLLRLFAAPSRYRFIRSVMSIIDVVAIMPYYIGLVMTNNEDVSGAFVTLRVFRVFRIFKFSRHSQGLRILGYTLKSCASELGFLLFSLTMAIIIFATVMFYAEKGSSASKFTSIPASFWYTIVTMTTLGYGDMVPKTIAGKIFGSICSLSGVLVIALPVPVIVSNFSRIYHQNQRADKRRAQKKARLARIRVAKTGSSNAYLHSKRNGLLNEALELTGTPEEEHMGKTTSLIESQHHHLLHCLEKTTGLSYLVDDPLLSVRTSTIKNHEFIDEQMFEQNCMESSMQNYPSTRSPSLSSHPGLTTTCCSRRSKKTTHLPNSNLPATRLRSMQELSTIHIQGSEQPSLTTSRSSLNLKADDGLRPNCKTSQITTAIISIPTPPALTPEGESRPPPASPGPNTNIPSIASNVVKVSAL
In words: Inhibition of human Kv4.3 by Ion-work electrophysiology assay.

The nature of data set [3]: Cardiotoxicity in anesthetized Beagle dog assessed as effect on cardiac contractility administered for 2 days as 45 mins iv infusion followed by compound washout and subsequent adrenaline dosing for 2 days as 10 mins iv infusion. To be noted: in vivo. The class given is toxicity, organism-based, Canis lupus familiaris.
Data set [4] in a line: Half life in Beagle dog at 2 umol/kg, iv. The class given is ADME, Canis lupus familiaris. As to conditions: in vivo; call rule not given here.
A short description of data set [5]: Clearance in rat at 1 umol/kg, iv. The class given is ADME. To be noted: in vivo.
A short description of data set [6]: Oral bioavailability in Beagle dog at 2 umol/kg. The class given is ADME, organism-based, Canis lupus familiaris. As to conditions: in vivo.
A short description of data set [7]: Intrinsic clearance in rat hepatocytes assessed per million cells at 1 uM measured after 2 to 60 mins by LC-MS/MS analysis. As to conditions: read-out: CLH. The class given is ADME, cell-based, Hepatocyte. Put shortly: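 Rat hepatocyte incubation of the compound; intrinsic clearance measured after incubation.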
A short description of data set [8]: Clearance in Beagle dog at 2 umol/kg, iv. The class given is ADME, Canis lupus familiaris. To be noted: in vivo.
The target of the next data set is Cytochrome P450 2C19 (Homo sapiens, UniProt P33261). The data set is described as follows: Inhibition of recombinant human CYP2C19 expressed in Escherichia coli using CEC as substrate by fluorescence assay. The class given is ADME.
Data set [9] deals with T3, Aryl hydrocarbon receptor (Homo sapiens, UniProt P35869).
T3 sequence (P35869 whole entry): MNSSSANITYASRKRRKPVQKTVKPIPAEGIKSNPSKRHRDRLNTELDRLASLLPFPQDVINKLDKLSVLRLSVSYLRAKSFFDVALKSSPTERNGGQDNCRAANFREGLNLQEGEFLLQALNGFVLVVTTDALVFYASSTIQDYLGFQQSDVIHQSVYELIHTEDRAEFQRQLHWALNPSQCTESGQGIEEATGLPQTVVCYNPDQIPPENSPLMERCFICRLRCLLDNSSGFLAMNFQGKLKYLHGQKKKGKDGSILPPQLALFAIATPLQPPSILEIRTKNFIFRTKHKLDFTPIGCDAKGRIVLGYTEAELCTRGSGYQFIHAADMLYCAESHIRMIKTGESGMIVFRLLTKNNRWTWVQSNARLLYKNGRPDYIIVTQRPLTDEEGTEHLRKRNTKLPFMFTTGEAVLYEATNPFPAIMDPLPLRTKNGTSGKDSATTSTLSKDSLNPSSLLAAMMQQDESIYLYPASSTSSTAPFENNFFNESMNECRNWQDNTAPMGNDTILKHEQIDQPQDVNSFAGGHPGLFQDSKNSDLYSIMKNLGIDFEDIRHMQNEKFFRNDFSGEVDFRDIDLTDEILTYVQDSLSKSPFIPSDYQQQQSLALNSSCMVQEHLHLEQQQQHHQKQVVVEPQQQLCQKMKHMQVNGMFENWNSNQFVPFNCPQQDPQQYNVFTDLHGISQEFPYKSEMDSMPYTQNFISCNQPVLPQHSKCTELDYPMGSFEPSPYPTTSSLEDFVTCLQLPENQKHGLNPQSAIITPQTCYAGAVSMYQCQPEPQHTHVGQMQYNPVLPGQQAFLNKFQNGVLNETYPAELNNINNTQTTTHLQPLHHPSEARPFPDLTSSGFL
The data set is described as follows: Agonist activity at AhR in human HepG2 cells assessed as induction of CYP1A1 activity at 0.001 to 30 uM measured after 24 hrs by immunocytochemistry analysis. The class given is ADME, cell-based. As to conditions: hepg2, 24 h.

A short description of data set [10]: Half life in rat at 1 umol/kg, iv. The class given is ADME. As to conditions: in vivo.
For data set [11], the target named is Potassium/sodium hyperpolarization-activated cyclic nucleotide-gated channel 4 (Homo sapiens, UniProt Q9Y3Q4). In words: Inhibition of human HCN4 by Ion-work electrophysiology assay.
The target in data set [12] is Potassium voltage-gated channel subfamily A member 5 (Homo sapiens, UniProt P22460). In words: Inhibition of human Kv1.5 by Ion-work electrophysiology assay.
Data set [13] in a line: Volume of distribution at steady state in Beagle dog at 2 umol/kg, iv. The class given is ADME, Canis lupus familiaris. As to conditions: in vivo, read-out: Vdss.
A short description of data set [14]: Mutagenicity in Salmonella typhimurium TA100 in presence of rat S9 fraction by Ames test. The class given is toxicity, subcellular. As to conditions: salmonella enterica subsp. enterica serovar typhimurium. In outline: (§1)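 Ames bacterial mutagenicity test in S. typhimurium TA98 and TA100. Run with and without metabolic activation by rat S9 fraction.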
On the technique in general: In the Ames test, an excess of revertant colonies over the control signals mutagenicity.

Data set [15] is described as follows: Cardiotoxicity in anesthetized Beagle dog assessed as effect on heart rate administered for 2 days as 45 mins iv infusion followed by compound washout and subsequent adrenaline dosing for 2 days as 10 mins iv infusion. The class given is toxicity, organism-based, Canis lupus familiaris. To be noted: in vivo.
Data set [16] is described as follows: Mutagenicity in Salmonella typhimurium TA98 in presence of rat S9 fraction by Ames test. The class given is toxicity, subcellular. To be noted: salmonella enterica subsp. enterica serovar typhimurium. Put shortly: as §1

Chain of Cytochrome P450 2C19 (P33261 whole entry): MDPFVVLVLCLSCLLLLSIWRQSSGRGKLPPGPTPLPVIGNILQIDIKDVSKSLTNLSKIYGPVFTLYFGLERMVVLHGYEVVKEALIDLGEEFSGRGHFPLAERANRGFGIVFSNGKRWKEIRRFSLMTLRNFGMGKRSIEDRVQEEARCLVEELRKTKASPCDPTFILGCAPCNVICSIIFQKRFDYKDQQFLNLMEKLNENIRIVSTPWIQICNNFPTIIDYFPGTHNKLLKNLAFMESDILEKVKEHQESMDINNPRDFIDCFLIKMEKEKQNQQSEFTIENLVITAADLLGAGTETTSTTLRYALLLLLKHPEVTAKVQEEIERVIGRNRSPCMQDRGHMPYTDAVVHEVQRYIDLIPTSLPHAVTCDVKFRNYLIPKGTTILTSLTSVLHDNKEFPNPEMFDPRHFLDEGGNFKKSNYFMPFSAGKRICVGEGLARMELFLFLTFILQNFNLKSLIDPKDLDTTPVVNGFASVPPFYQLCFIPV
Chain of Potassium voltage-gated channel subfamily A member 5 (P22460 whole entry): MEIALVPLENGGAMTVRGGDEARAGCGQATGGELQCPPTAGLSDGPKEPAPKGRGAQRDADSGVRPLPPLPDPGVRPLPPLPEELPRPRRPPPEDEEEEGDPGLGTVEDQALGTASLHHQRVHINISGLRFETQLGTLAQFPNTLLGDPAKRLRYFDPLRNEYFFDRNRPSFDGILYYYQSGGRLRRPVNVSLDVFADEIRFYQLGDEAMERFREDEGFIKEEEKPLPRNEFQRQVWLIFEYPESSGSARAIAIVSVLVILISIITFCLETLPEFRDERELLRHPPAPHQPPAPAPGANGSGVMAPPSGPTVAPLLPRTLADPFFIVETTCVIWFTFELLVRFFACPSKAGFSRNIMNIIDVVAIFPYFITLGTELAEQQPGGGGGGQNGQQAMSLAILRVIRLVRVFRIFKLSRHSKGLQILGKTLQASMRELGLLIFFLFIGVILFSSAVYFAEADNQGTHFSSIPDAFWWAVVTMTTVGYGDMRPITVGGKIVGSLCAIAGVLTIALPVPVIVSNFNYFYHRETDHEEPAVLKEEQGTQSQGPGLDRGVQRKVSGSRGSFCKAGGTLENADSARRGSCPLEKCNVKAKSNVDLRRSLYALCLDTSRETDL
Chain of Potassium/sodium hyperpolarization-activated cyclic nucleotide-gated channel 4 (Q9Y3Q4 whole entry): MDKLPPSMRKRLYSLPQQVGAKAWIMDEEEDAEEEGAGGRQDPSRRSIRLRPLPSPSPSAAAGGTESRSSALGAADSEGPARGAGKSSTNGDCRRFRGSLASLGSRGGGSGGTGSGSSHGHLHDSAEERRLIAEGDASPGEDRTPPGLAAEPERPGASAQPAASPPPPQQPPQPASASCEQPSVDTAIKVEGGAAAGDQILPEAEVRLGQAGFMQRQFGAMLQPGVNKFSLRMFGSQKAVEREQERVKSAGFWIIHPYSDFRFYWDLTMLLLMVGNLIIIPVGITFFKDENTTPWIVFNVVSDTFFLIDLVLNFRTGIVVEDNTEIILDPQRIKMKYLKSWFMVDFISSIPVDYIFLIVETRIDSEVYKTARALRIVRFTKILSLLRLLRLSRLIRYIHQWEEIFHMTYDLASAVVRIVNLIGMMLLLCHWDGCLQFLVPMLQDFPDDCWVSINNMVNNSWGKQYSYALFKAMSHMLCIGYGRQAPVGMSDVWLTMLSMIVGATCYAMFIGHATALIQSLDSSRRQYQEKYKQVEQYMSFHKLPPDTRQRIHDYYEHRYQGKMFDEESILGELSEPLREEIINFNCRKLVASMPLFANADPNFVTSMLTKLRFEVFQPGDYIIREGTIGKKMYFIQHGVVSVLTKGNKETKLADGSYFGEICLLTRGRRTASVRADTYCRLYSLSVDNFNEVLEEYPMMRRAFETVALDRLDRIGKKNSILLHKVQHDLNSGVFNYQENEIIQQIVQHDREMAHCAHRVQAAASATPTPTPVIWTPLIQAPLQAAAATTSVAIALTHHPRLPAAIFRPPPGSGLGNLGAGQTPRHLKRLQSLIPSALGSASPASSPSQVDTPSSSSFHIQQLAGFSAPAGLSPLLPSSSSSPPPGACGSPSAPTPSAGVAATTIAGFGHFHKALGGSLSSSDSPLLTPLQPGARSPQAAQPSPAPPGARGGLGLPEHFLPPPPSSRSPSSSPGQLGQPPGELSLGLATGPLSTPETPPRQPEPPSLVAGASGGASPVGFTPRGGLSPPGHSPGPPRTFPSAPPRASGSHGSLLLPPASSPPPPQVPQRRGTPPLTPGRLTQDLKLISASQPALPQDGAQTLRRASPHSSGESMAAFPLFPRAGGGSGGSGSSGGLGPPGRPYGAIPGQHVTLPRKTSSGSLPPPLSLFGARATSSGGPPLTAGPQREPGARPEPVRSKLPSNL

As usually defined, the thermodynamic solubility is the concentration in solution at equilibrium with solid. One may read the IC50 as the concentration that gives 50% inhibition. The term half-life denotes the time in which the quantity being followed falls by half. A higher half-life goes with slow decline. Broadly, the clearance is the volume of plasma or blood freed of the substance per unit of time. High values mean efficient removal, low ones inefficient removal. As a reminder, the bioavailability is the share of a dose that reaches the circulation, judged against a reference dose that is usually intravenous. Low readings indicate little systemic uptake, high ones much systemic uptake. For the compound `Cc1cc(-c2ccc(C(=O)[C@@H]3CCCC[C@H]3C(=O)Nc3cnn4c3C(=O)NCC4)cc2)[nH]n1`, the solubility (thermodynamic) at 24 h in [1] came out at 104 µM (≈ 46.4 µg/mL). Further, the IC50 on Cytochrome P450 2C8 was over 20 µM; in data set [2] it was over 33 µM; at Cytochrome P450 2C19, over 20 µM; in data set [11], over 32 µM; in data set [12] it was over 32 µM. For the same compound, the Activity result is recorded as “Non-Toxic” in [3]; “Not Active” in data set [9]; “Non-Toxic” in data set [14]; “Non-Toxic” in [15]; “Non-Toxic” in data set [16]. For the same compound, the half-life in data set [4] was 2.1 h; in data set [10] it was 0.45 h. The clearance in [5] was 36 mL/min/kg; in data set [8] it was 7.6 mL/min/kg. In data set [6], this compound displayed a bioavailability of 65%. Also, the hepatocyte CLint at 1 µM in data set [7] is 13.8 µL/min/1e6 cells. Also, the Vd in [13] worked out at 1.1 L/kg.
In the case of `Cc1cc(-c2ccc(C(=O)[C@@H]3CCCC[C@H]3C(=O)Nc3cnn(C)c3S(N)(=O)=O)cc2)[nH]n1`, the thermodynamic solubility at 24 h in [1] is 79.7 µM (≈ 37.5 µg/mL). The 50% inhibitory concentration (IC50) was over 20 µM on Cytochrome P450 2C8; over 33 µM in data set [2]; over 20 µM on Cytochrome P450 2C19; over 32 µM in data set [11]; over 32 µM in [12]. In addition, the Activity entry in data set [3] is given as “Non-Toxic”; in [9] it was “Not Active”; in [14], “Non-Toxic”; in data set [15], “Non-Toxic”; in [16] it was “Non-Toxic”. The compound also gave a half-life in [4] of 6.8 h. The hepatocyte CLint at 1 µM in data set [7] turned out to be 9.7 µL/min/1e6 cells. The compound further had a clearance in data set [8] of 2.5 mL/min/kg. The Vd in data set [13] is 1.3 L/kg.
`Cc1cc(-c2ccc(C(=O)[C@@H]3CCCC[C@H]3C(=O)Nc3cnn(C)c3C(=O)NOC(C)(C)C)cc2)[nH]n1`: the thermodynamic solubility at 24 h in data set [1] was 208 µM (≈ 105 µg/mL). Further, the figures for the IC50 (on Cytochrome P450 2C8; in data set [2]; on Cytochrome P450 2C19) were over 20 µM, over 33 µM and over 20 µM, respectively. In addition, the Activity result in data set [3] is “Toxic”; in [9], “Not Active”; in data set [14], “Non-Toxic”; in data set [15], “Toxic”; in [16], “Non-Toxic”. The compound also gave a clearance in data set [5] of 1.2 mL/min/kg. Besides, the bioavailability in data set [6] was 65%. In addition, in data set [7], the hepatocyte CLint at 1 µM was determined as 19.5 µL/min/1e6 cells. For the same compound, the half-life in data set [10] is 4.7 h.
